Compound activity (PubChem)
HSF1 inh: HSF1 inhibition. NIH3T3-HGL HSE-luciferase, MG132-induced, luminescence 8 h; hits give low values. activity change, negative = inhibition, % at 7.5 µM (by protocol). 0.77% of 300,000 active;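 active = more than half of replicate wells show activity change below -50%, luminescence cut by over half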;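 also: luciferase reports HSF-1 transcriptional activity via heat shock element; 0% = median of DMSO wells and -100% = zero luminescence signal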
HSF-1 act: increases HSF-1 driven luciferase reporter signal; NIH3T3-HGL HSF-1 luciferase reporter, MG132, 8 h; 100% = twice DMSO control signal; activation, % at 9 µM; 1.7% of 300,000 active; AID 504408;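 active = mean replicate activation of at least 50% with a set share of replicates each reaching 50%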;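 also: 0% = median of the neutral control wells and 100% = twice that signal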
T cruzi inh: blocks replication of Trypanosoma cruzi; 1.4% of 300,000 active; T. cruzi beta-gal in NIH3T3, luminescence, 90 h; AID 1885; inhibition, % (no concentration beside the values);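 active = mean inhibition across valid replicates above about 55%, limit read from the data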;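 also: signal also drops with host cell toxicity which is not excluded here; 0% = plate median of DMSO wells and 100% = zero luminescence signal; higher percent means less beta-gal luminescence so fewer parasites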
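assay system = mouse NIH/3T3 fibroblasts infected with β-gal-expressing T. cruzi Tulahuen C4 | input = 5,000 NIH/3T3 host cells per well | buffer or medium = DMEM plus 2% FBS | timing = 3 h host attachment, then at least 90 h co-culture | measured by = GalScreen luminescence, 60 min | evaluation = luminescence reflecting intracellular parasite burden, expressed as percent inhibition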
Lmaj promast: reduces viability of Leishmania major promastigotes; resazurin fluorescence viability; inhibition, % at 10 µM; 9% of 200,000 active; in the data active = inhibition above about 50%;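 also: promastigotes grown with compound for 44 hours at 28 °C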
Hsp70 act: Hsp70 transcriptional activation, primary screen. AID 1203. activation, % at 10 µM. HeLa Hsp70 promoter luciferase reporter, luminescence; scaled: vehicle 0, proteasome-inhibitor control 100%. 0.04% of 200,000 active;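 active = activation above the mean across all tested compounds plus 3 SD, cutoff set per campaign, cut at about 5.5% in these data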;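 also: 100% = MG132 at 30 µM as the positive control and 0% = DMSO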
The depositor's hits bear a star; ? = inconclusive; · = no result shown. Only a selection was taken, and hits are over-represented in it overall.

SMILES | HSF1 inh | HSF-1 act | T cruzi inh | Lmaj promast | Hsp70 act
Cc1ccc(NC(=S)NC2CC3CCC(C2)N3Cc2ccco2)cc1C (stereo not given) | -84* | -87 | 0 | 100* | 0
OC(COC(c1ccc(Cl)cc1)c1ccc(Cl)cc1)CN1CCCC1 (stereo not given) | -7 | -4 | 1 | 100* | 0
O=C(NC(=S)N1CCN(c2ccc(F)cc2)CC1)C12CC3CC(CC(C3)C1)C2 | -1 | 2 | 31 | 80* | 0
O=c1[nH]c2ccccc2cc1CN(Cc1cccnc1)S(=O)(=O)c1ccc([N+](=O)[O-])cc1 | 28 | 63* | 56* | · | ·
CC1CCc2sc(C(=O)OCC(=O)NCc3ccc(F)cc3)cc2C1 (stereo not given) | -11 | -15 | 0 | -8 | 0
CCN(CC)c1ccc(/C=C2\SC(=O)N(C(C)C)C2=O)o1 | 247 | 295* | 56* | · | ·
COc1ccc(CCN(C(=O)c2ccco2)C(C(=O)NC2CCCC2)c2ccncc2)cc1OC (stereo not given) | 4 | 0 | 0 | -3 | 0
COc1cc(/C=C(\C#N)C(=O)N2CCOCC2)ccc1OCc1ccccc1 | 15 | 16 | -16 | -1 | 0
COc1ccc(S(=O)(=O)Nc2ccc(Cc3ccncc3)cc2)cc1C | 0 | 0 | -12 | · | ·
Cc1ccc(S(=O)(=O)n2nc(C)cc2C)cc1 | 0 | 5 | 2 | -1 | 0
N#Cc1ccc(Cl)cc1NC(=O)CSc1nc2nc(-c3cccs3)cc(C(F)(F)F)c2c(=O)[nH]1 | -8 | -5 | -4 | · | ·
On1nnc2cc(C(F)(F)F)ccc21 | 9 | 18 | 4 | -14 | 0
CCN1C(=O)S/C(=C/c2ccc(Sc3nc4ccccc4[nH]3)o2)C1=O | 29 | 58* | -18 | -3 | 0
CN(C)CCCN(C(=O)c1cc(-c2cccs2)nc2ccccc12)c1nc2c(F)cccc2s1 | -4 | 6 | 36 | · | ·
COc1cc(NC(=O)Cn2nc(C(F)(F)F)c(Br)c2C)cc([N+](=O)[O-])c1 | 1 | 3 | ? | 98* | 0
CCCn1c(C2CC(=O)N(c3ccc(C)cc3)C2)nc2ccccc21 (stereo not given) | 2 | 7 | 7 | 3 | 0
Cc1ccccc1-c1cccc([C@@H]2C[C@H]3CN(Cc4cccnc4)C(=O)[C@]34CCCN24)c1 | 16 | 13 | 47 | 63* | 0
CN1CCN(CCCNC(=O)Nc2ccc([N+](=O)[O-])cc2)CC1 | -12 | -14 | -3 | · | ·
CCN(CC)CCC(C)OC(c1ccccc1)c1ccccc1 (stereo not given) | -6 | -13 | 40 | 100* | 0
O=c1c(Cc2c(F)cccc2Cl)c(O)ccn1C1CC1 | -1 | 2 | 2 | 6 | 0
N#Cc1cccnc1N1CCN(C(=O)c2cccs2)CC1 | -5 | 5 | -1 | · | ·
N#CC1=C(N)SC(N)=C(C#N)C1c1cccc(O)c1 | -8 | -4 | -3 | -6 | 0
CN1CCN(CCCNC(=O)c2cc3c(=O)n(C)c4ccccc4c3s2)CC1 | 7 | 2 | -15 | 98* | 0
CCNc1ccc(S(=O)(=O)N(C)C)cc1NCC(=O)Nc1ccc(Br)cc1F | -7 | -4 | -24 | 72* | 0
Cc1ccc(/C=N/OC(=O)c2nn(C)cc2Cl)cc1 | 0 | -2 | 6 | -3 | 0
SMILES | HSF1 inh | HSF-1 act | T cruzi inh | Lmaj promast | Hsp70 act
CCCNc1ncnc2c1cnn2-c1ccc(OC)cc1 | · | · | · | 10 | 0
O=S(=O)(Nc1cccc(-c2cn3cccnc3n2)c1)c1ccc(-c2ccccc2)cc1 | 0 | 23 | 15 | 1 | 0
c1ccc(-c2cc(CSc3nc4ccccc4[nH]3)on2)cc1 | 41 | 61* | 0 | 2 | 0
C=CCN1C(=O)/C(=C/c2ccc(OC(C)=O)c(OCC)c2[N+](=O)[O-])SC1=S | 4 | 12 | 7 | 91* | 0
CCn1c(=O)n(CC)c2cc(N3CCCC3)c(NC(=O)c3cc(Br)ccc3OC)cc21 | 2 | 6 | 64* | · | ·
COc1ccc(NC(=O)c2ccc(CNc3c(N4CCCC4)c(=O)c3=O)cc2)cc1Cl | 12 | -7 | -6 | · | ·
COc1ccc2cc(CN(Cc3ccco3)C(c3nnnn3C3CCCCC3)C(C)C)c(=O)[nH]c2c1 (stereo not given) | 27 | 70* | 43 | 98* | -1
O=C1CSC(c2ccccc2[N+](=O)[O-])N1CCc1ccccc1 (stereo not given) | -4 | 11 | 0 | 19 | 0
Cc1cccc(OCCCC(=O)Nc2ccccc2C(F)(F)F)c1 | 7 | -15 | -5 | -1 | 0
Cc1ccccc1C(=O)O/N=C/c1c(N2CCOCC2)n(C)c2ccccc12 | -2 | -1 | 49 | 100* | 0
O=C1/C(=C/c2ccc(O)c(O)c2)SC(=S)N1Nc1ccccc1 | 7 | 27 | -29 | 78* | 0
CCOC(=O)C1=C(c2ccccc2)NC(=O)NC1c1ccsc1 (stereo not given) | -51* | -61 | -21 | · | ·
Cc1ccc(C(=O)N/N=C/c2ccc(-c3ccccc3[N+](=O)[O-])o2)cn1 | 15 | 34 | -23 | 72* | 0
CCOC(=O)C1CCN(Cc2cc(C(C)(C)C)c(O)c(C(C)(C)C)c2)CC1 | -7 | 5 | 35 | 42 | 0
CC(C)Cc1cc(CN2CCCC(CO)(Cc3cccc(Cl)c3)C2)[nH]n1 (stereo not given) | 3 | -1 | 38 | 68* | 1
CC(C)CN(C(=O)COC(=O)c1cccn1C)c1c(N)n(Cc2ccccc2)c(=O)[nH]c1=O | -1 | -5 | -5 | · | ·
CN1C/C(=C\c2ccc(N3CCOCC3)cc2)C(=O)/C(=C/c2ccc(N3CCOCC3)cc2)C1 | 67 | 133* | -18 | 100* | 0
Cc1cc(/C=N/n2cnnc2)c(C)n1-c1ccc(OCc2ccc(Cl)cc2)cc1 | -44 | -49 | 13 | 98* | 0
S=C(c1ccc(-c2ccccc2Cl)o1)N1CCCCC1 | 22 | 38 | 26 | 3 | 0
O=[N+]([O-])c1cc(Cl)ccc1NCCNS(=O)(=O)c1ccccc1 | 28 | 55* | 17 | 1 | 0
O=C(C1CCC(Cn2c(=O)[nH]c3ccccc3c2=O)CC1)N1CCN(c2ccccc2)CC1 (stereo not given) | -2 | 4 | 7 | 38 | 0
CSc1cccc(NC(=S)N2CCCN(Cc3ccc(F)cc3)C2)c1 | -9 | -12 | 15 | 86* | 0
CCSc1nnc(-c2ccc(C)cc2)c2ccccc12 | -6 | 1 | -2 | 14 | 0
Cc1ccc(NC(=O)c2ccccc2NS(=O)(=O)c2ccc(Cl)s2)cc1 | -8 | 8 | -38 | 53* | 0
CC(C)(CO)NCC(O)COc1ccc2c(c1)CCC2 (stereo not given) | 1 | 12 | -9 | 7 | 0
O=C(N=C1SCC(=O)N1c1ccccc1Cl)c1ccccc1 | 17 | 4 | -9 | -4 | 0
Cc1cc(C)cc(NC(=O)c2c(C)nc3ccccn23)c1 | 14 | 27 | -2 | -4 | 0
